Bioassay records deposited in PubChem by Broad Institute.
Sampled rows, rich in hits. Any-hit rate of the full collection: about 5.8%.
IDH1 mut inh: inhibitors of IDH1 R132H reductase, primary screen, biochemical, plate reader, single point | diaphorase/resazurin fluorescence, 60 min | inhibition, % at 10 µM | actives 0.18% (n = 70,000) | Isocitrate dehydrogenase [NADP] cytoplasmic (Homo sapiens), O75874; in the data active means inhibition above about 34%; inconclusive means no clear call, values can overlap the other calls; inactive means below about 11%;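 further: 0% = DMSO and 100% = no enzyme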
Target sequence (O75874 whole entry R132H): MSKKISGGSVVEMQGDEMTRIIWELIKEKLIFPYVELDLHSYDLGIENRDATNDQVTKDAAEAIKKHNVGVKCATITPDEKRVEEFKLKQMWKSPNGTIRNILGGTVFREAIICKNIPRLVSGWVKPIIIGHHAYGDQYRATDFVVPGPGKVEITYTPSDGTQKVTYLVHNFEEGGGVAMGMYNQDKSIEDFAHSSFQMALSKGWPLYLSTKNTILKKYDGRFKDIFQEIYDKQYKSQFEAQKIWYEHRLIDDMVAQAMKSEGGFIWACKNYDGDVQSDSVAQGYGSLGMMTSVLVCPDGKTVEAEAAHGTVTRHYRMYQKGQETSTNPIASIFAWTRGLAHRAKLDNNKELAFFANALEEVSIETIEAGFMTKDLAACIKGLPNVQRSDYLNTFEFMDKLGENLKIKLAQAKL
GASC1 inh: inhibitors of GASC-1 (KDM4C) histone demethylase, primary screen, biochemical, single concentration HTS | Lysine-specific demethylase 4C (Homo sapiens), Q9H3R0 | GST-KDM4C 2-372, H3K9me3 peptide, LANCE TR-FRET | inhibition, % at 12.5 µM | actives 0.15% (n = 96,000);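 active means mean replicate inhibition above about 25%, with at least 55% of replicates also reaching it, limit read from the data, passing the limit was not always enough; inconclusive means only one of those two conditions met; inactive means neither condition met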
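Test system – GST-tagged GASC-1 (JMJD2C) catalytic fragment, aa 2-372 · Medium – HEPES buffer, pH 7.5, plus ascorbate · Reagent – H3K9me3 peptide with Fe(II)/2OG · Compound – one test concentration per compound · Timing – 30 min reaction, 60 min detection, RT · Technique – TR-FRET with Eu antibody and ULight streptavidin, EDTA stop · Read-out basis – inhibition from TR-FRET ratio decrease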
T cruzi growth-1: T. cruzi intracellular proliferation inhibitors, primary screen, cell-based, beta-gal Tulahuen parasites, NIH3T3 host, luminescence | AID 624255, 2012 | inhibition, % at 8.34 µM | actives 5.9% (n = 77,000) | T. cruzi beta-gal in NIH3T3, GalScreen luminescence, 90 h;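 active means mean inhibition above about 93%, with at least 55% of replicates each passing it, limit read from the data, passing the limit was not always enough; inconclusive means only one of those two conditions holds; inactive means neither condition holds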
Pf Dd2 inh: P. falciparum Dd2 growth inhibitors, primary screen, SYBR Green fluorescence, single dose replicates. activity change, % at 10 µM. actives 2.3% (n = 94,000). 72 h; active compounds read low; in the data active means activity change below about -80%; inconclusive means no clear call, values can overlap the other calls
T cruzi growth-2: T. cruzi intracellular proliferation inhibitors, confirmation, cell-based, NIH3T3 host, beta-gal parasite, luminescence, cherry-pick. T. cruzi beta-gal in NIH3T3, GalScreen luminescence, 90 h. inhibition, % at 8.35 µM. actives 72% (n = 5,600). shares compounds with T cruzi growth-1;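 active means mean replicate inhibition above about 95% and at least 55% of replicates individually reaching it, limit read from the data; inconclusive means only one of the two criteria is met; inactive means neither criterion is met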
T cruzi growth-3: inhibitors of intracellular T. cruzi replication, confirmation, NIH3T3 host cells, beta-gal parasites, cherry-pick, set 2; shares compounds with T cruzi growth-1; T. cruzi beta-gal in NIH3T3, GalScreen luminescence, 90 h; inhibition, % at 2.09 µM; actives 21% (n = 5,600); AID 651740, 2012;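 active means mean inhibition above about 95%, with at least 55% of replicates also reaching it, limit read from the data; inconclusive means meets just one of the two conditions; inactive means meets neither condition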;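 further: plate controls were neutral control median for no effect and positive control median for full effect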
3T3 cytotox: cytotoxicity in mouse NIH/3T3 fibroblasts, confirmation, cytotoxicity control for T. cruzi proliferation inhibitor project, cell-based, cherry-pick, single point. shares compounds with T cruzi growth-1. NIH/3T3 viability, CellTiter-Glo ATP luminescence, 90 h. cytotoxicity (signal decrease), % at 8.35 µM. actives 14% (n = 5,600). AID 651742, 2012;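 active means mean signal decrease across replicates above about 35% based on untreated-well scatter, with enough replicates individually passing, limit read from the data; inconclusive means no rule stated though some were filed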;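 further: 0% = median of neutral control wells and 100% = median of positive control wells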
3T3 cytotox 2: NIH/3T3 fibroblast cytotoxicity, confirmation, cytotoxicity control, cell-based, cherry-pick, single point, set 2; actives 56% (n = 5,600); NIH/3T3 viability, CellTiter-Glo ATP luminescence, 90 h; inhibition, % at 24.9 µM; shares compounds with T cruzi growth-1;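 active means mean loss of cell viability signal at or above a set limit, and enough replicates individually reaching it; inconclusive means meets only the mean limit or only the replicate share; inactive means meets neither condition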;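 further: 0% = median of neutral control wells and 100% = median of positive control wells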
Numbers without * were called inactive; ? = inconclusive; . = no result given.

SMILES	IDH1 mut inh	GASC1 inh	T cruzi growth-1	Pf Dd2 inh	T cruzi growth-2	T cruzi growth-3	3T3 cytotox	3T3 cytotox 2
O=C(C[C@@H]1CC[C@@H]2[C@H](COC[C@@H](O)CN2C(=O)Nc2ccc(Cl)c(Cl)c2)O1)NCc1ccc(Cl)cc1	.	-1	84	8	.	.	.	.
C[C@@H]1CCCCO[C@H](CN(C)C(=O)C2CCCCC2)[C@@H](C)CN([C@H](C)CO)C(=O)c2cc(NC(=O)Nc3cccc4ccccc34)ccc2O1	-1	17	?	-57	102*	7	-1	-38
CCCNC(=O)N1[C@H](CN(C)C(C)=O)[C@@H](c2ccc(C3=CCCC3)cc2)[C@@H]1CO	.	3	?	4	-9	-21	-2	2
C[C@H](CO)N1C[C@H](C)[C@H](CN(C)S(=O)(=O)c2ccccc2)Oc2cc(-c3cccc(F)c3)ccc2S1(=O)=O	.	-1	120*	-56	97*	100*	19	34*
CS(=O)(=O)Nc1ccc2c(c1)[C@H]1C[C@@H](CC(=O)O)O[C@@H](CO)[C@H]1O2	.	3	.	19	.	.	.	.
O=C(C1CC1)N1CCCCN2[C@@H](CO)[C@H](c3ccc(C#CC4CCCC4)cc3)[C@@H]2C1	.	-1	95	3	.	.	.	.
CCC(=O)N1C[C@@H](C)[C@H](OC)CN(C)C(=O)c2cc(NC(=O)NC3CCCC3)ccc2OC[C@@H]1C	.	2	.	-29	.	.	.	.
C[C@@H]1CN([C@@H](C)CO)C(=O)c2cccc(NC(=O)Nc3ccc(F)cc3)c2O[C@@H]1CN(C)C(=O)Nc1ccc(C(F)(F)F)cc1	4	-1	?	-76	111*	5	24	40*
COCC(=O)N1CCCCN2[C@@H](CO)[C@H](c3ccc(C#Cc4ccccc4)cc3)[C@@H]2C1	.	-1	97*	37	?	10	33	62*
C[C@H](CO)N1C[C@H](C)[C@H](CN(C)C(=O)Nc2ccccc2)Oc2ncc(C#Cc3ccc(C(F)(F)F)cc3)cc2C1=O	0	.	117*	-35	108*	?	16	105*
Cc1cc(C)c(NC(=O)CSc2nc(C)cc(=O)[nH]2)c([N+](=O)[O-])c1	0	.	.	.	.	.	.	.
CC(=O)N(C)C[C@@H]1Oc2ncc(C#CC(C)(C)O)cc2C(=O)N([C@@H](C)CO)C[C@H]1C	-1	-2	47	31	.	.	.	.
CC(C)C#Cc1ccc([C@H]2[C@@H](CO)N3CCCCN(C(=O)c4ccc5c(c4)OCO5)C[C@@H]23)cc1	.	-2	99*	-1	110*	106*	68*	50*
C[C@H]1CN([C@@H](C)CO)C(=O)Cc2cc(NC(=O)Cc3ccccc3)ccc2O[C@H]1CN(C)Cc1ccc(Cl)c(Cl)c1	-3	8	?	-12	100*	59	21	105*
COC(=O)N(C)C[C@@H]1OCc2cn(nn2)CCCC(=O)N([C@H](C)CO)C[C@H]1C	1	.	-250	-17	.	.	.	.
Cc1ccc(-c2ccc3c(c2)O[C@@H](CN(C)Cc2ccncc2)[C@H](C)CN([C@@H](C)CO)S3(=O)=O)cc1	0	1	123*	-89*	98*	92	65*	100*
